Tb MetRS inh: blocks T. brucei methionyl-tRNA synthetase activity; inhibition, % at 11.9 µM; 360,000 compounds, 0.4% hits; purified T. brucei MetRS, ATP depletion, Kinase-Glo luminescence;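 active = inhibition above a per-plate cutoff of the control wells' mean inhibition plus 3 SD, cut at about 5.5% in these data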;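 note: 0% = DMSO wells median and 100% = median of wells with control inhibitor compound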
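Material: T. brucei methionyl-tRNA synthetase, purified; reagent: substrates ATP, L-methionine and bulk Escherichia coli tRNA; dosing: 11.9 µM single point; timing: 15 min plus 2 h at 25 °C; detection: luminescence of leftover ATP; evaluation: % inhibition; control set: DMSO-only wells as low control; replicates: singlicate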
HGIII-sPLA2 inh: Blocks human group III sPLA2 activity | Q9NZ20 | QFRET BODIPY PC-A2 liposome hydrolysis, fluorescence | inhibition, % at 12.2 µM | 370,000 compounds, 0.56% hits;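 active = inhibition above mean plus 3 SD of compounds lying within the high and low control bounds, cut at about 19% in these data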;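 note: 0% = median of test compound wells and 100% = no enzyme DMSO wells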
PLC-beta3 inh: PLC-beta3 (human) inhibition, primary screen. Purified PLC-beta3, fluorogenic substrate, fluorescence. AID 720704. Q01970. inhibition, % at 12.2 µM. 370,000 compounds, 0.18% hits; in the data active = inhibition above about 11%;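 note: 0% = median of compound wells on plate and 100% = full blocker control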
PLCg1 inh: blocks human PLC-gamma1 enzyme activity; P19174; AID 720700; purified PLC-gamma1, fluorogenic substrate, fluorescence; inhibition, % at 12.2 µM; 370,000 compounds, 0.84% hits; in the data active = inhibition above about 9.5%
DAGLB inh: diacylglycerol lipase beta (human) inhibition. Q8NCG7. HEK293T DAGLB membrane lysate, EnzChek fluorogenic substrate. inhibition, % at 5.17 µM. 340,000 compounds, 0.059% hits; in the data active = inhibition above about 34%;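 note: 0% = enzyme with vehicle and 100% = wells lacking enzyme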
Target sequence (Q8NCG7 whole entry, looked up): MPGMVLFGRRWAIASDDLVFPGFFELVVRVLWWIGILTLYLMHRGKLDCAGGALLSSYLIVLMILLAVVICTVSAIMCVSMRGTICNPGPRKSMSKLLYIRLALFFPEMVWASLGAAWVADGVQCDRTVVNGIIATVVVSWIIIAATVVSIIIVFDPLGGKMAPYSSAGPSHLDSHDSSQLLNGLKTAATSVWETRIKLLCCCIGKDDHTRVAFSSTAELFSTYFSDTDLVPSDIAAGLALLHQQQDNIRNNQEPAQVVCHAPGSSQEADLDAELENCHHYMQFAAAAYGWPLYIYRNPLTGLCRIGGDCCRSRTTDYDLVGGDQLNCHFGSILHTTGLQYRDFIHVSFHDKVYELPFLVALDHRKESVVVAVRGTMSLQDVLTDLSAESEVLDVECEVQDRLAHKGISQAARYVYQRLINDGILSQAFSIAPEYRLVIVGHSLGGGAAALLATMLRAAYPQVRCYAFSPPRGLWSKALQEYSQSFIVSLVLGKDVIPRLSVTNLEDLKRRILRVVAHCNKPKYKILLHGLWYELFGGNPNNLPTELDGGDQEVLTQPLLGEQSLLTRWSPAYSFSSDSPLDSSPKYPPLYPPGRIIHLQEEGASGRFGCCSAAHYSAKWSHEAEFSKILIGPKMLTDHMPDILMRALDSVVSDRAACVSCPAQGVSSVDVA
Tb MetRS conf: confirmation of Trypanosoma brucei MetRS inhibitors. T. brucei MetRS enzyme, luminescence (ATP depletion). shares compounds with Tb MetRS inh. inhibition, % at 11.9 µM. 1,400 compounds, 93% hits; in the data active = inhibition above about 7%
Jurkat tox: kills Jurkat cells in T. brucei MetRS counterscreen. shares compounds with Tb MetRS inh. Jurkat cells viability, ATP luminescence. inhibition, % at 8.3 µM. 1,400 compounds, 12% hits. AID 624413; in the data active = inhibition above about 15%;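 note: 0% = vehicle and 100% = reference inhibitor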
TbMetRS FP orth: orthogonal test for Trypanosoma brucei MetRS inhibitors; shares compounds with Tb MetRS inh; purified T. brucei MetRS, fluorescence polarization; inhibition, % at 11.9 µM; 1,400 compounds, 44% hits; AID 651607; in the data active = inhibition above about 17%;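 note: 0% = vehicle wells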
Active calls of the source: *; i = inactive; . = not tested or not shown. This is a sample that favours compounds with a hit; in the whole collection about 1.9% have one here.

SMILES	Tb MetRS inh	HGIII-sPLA2 inh	PLC-beta3 inh	PLCg1 inh	DAGLB inh	Tb MetRS conf	Jurkat tox	TbMetRS FP orth
COc1ccc2[nH]c3c(NCCCOC(C)C)ncnc3c2c1	6.2*	6.7	i	i	1.4	17.4*	8.9	10.1
C=CCNc1ncnc2c1[nH]c1ccc(C)cc12	11.0*	5.2	-51.5	-42.2	2.1	22.3*	14.0	12.4
CC(=O)Nc1cccc(CCc2nc3ccccc3[nH]2)c1	0.1	5.6	-6.4	0.0	0.6	.	.	.
COc1ccc(CNC(=O)CSc2nnc3c(n2)[nH]c2ccc(OC)cc23)cc1	7.6*	-4.7	-2.7	1.1	2.7	35.0*	-0.9	22.3*
O=[N+]([O-])c1ccc(S(=O)(=O)c2ccccc2)nc1	-0.4	1.0	-0.4	2.7	-4.8	.	.	.
CC1(C(=O)NCc2ccccc2)Cc2c(-c3cccc(C(N)=O)c3)ccnc2O1 (stereo not given)	0.5	-0.2	0.9	2.8	.	.	.	.
Oc1oc(-c2ccc(Br)cc2)nc1C=Nc1ccc(Br)cn1	8.7*	0.1	0.6	-0.8	-4.4	64.6*	-3.9	31.6*
O=C(CCCn1c(=O)[nH]c2cc(Cl)ccc2c1=O)NCCCN1CCN(c2ccc(F)cc2)CC1	0.0	-11.8	-14.1	0.6	2.6	.	.	.
Clc1ccc(OCc2nnc(SCc3nc4ccccc4[nH]3)n2Cc2ccco2)cc1	10.9*	-22.7	-11.2	-3.2	4.8	84.0*	20.9*	66.3*
COc1ccccc1N1C(=O)c2ccccc2NC1c1ccc(O)cc1 (stereo not given)	6.8*	-4.7	-271.8	-207.5	0.1	5.4	-8.9	0.8
CN(CC(=O)Nc1ccc(Cl)cc1)C(=O)CCC1CCCC1	6.7*	4.2	-5.3	-0.1	-3.3	52.4*	6.6	20.0*
CN1CC(=O)N2C(c3cccc([N+](=O)[O-])c3)c3[nH]c4ccccc4c3C[C@H]2C1=O (stereo not given in full)	77.8*	-0.9	0.9	0.6	1.6	104.7*	-4.5	91.2*
O=C(CCN(CCO)Cc1ccccc1)Nc1ccc(Br)cc1	20.2*	-8.3	1.0	1.8	-2.9	39.7*	0.5	14.7
COC(=O)C1=C(C)N(Cc2ccc(C(F)(F)F)cc2)C(=NCc2ccccc2C(F)(F)F)NC1c1ccc(C(F)(F)F)cc1 (stereo not given)	.	-9.7	-0.5	-1.9	.	.	.	.
COc1ccc(CNC(=O)O[C@H]2CC[C@@]34CCCN3C(=O)CCC[C@H]4[C@H]2C)cc1	.	1.8	5.6	3.6	.	.	.	.
Cc1[nH]c2ccc(Br)cc2c(=O)c1CN1CCCCCC1	60.2*	1.4	-25.6	-22.2	-4.8	82.2*	3.6	51.6*
Cc1cc(NS(=O)(=O)c2ccc(NC(=O)CSc3nc4ncc(Br)cc4[nH]3)cc2)nc(C)n1	6.1*	-3.8	-6.5	0.0	-0.4	14.3*	-4.3	8.4
O=C1CCCN1CCCNc1ncnc2c1[nH]c1ccc(Cl)cc12	62.3*	2.6	-14.8	-10.4	1.7	70.5*	4.5	50.6*
CCCn1cnc2cc(NCc3cccc(OC)c3O)ccc21	8.4*	-5.6	-39.1	-29.4	2.8	15.2*	-0.1	3.0
O=C(CSc1nc2ncccc2[nH]1)Nc1ccc2c(c1)OCO2	16.1*	1.9	-6.4	2.5	.	27.0*	0.4	17.4*
O=c1[nH]c2cc3ccccc3cc2nc1-c1nnnn1Cc1ccccc1	21.6*	-6.8	-38.1	-26.2	.	38.4*	9.1	18.3*
O=C1CCC(=O)N1OCCCOc1ccc(Br)cc1Cl	7.0*	3.8	-0.6	2.5	-3.2	14.8*	-1.1	32.8*
CC1CCc2c(nc3sc4c(c3c2N)CCCC4)C1 (stereo not given)	0.0	-1.0	-6.0	-4.4	-0.8	.	.	.
O=C(CN1CCN(C(=O)c2ccccc2)CC1)Nc1ccccc1	-0.6	2.8	1.7	4.0	2.3	.	.	.
Cc1cc2nc(-c3nnnn3Cc3ccccc3)c(=O)[nH]c2cc1C	0.0	-4.1	-169.2	-135.5	.	.	.	.
SMILES	Tb MetRS inh	HGIII-sPLA2 inh	PLC-beta3 inh	PLCg1 inh	DAGLB inh	Tb MetRS conf	Jurkat tox	TbMetRS FP orth
Cc1ccc(/C=N/NC(=O)CSc2nc3ccccc3c(=O)n2-c2ccccc2C)s1	0.1	-5.0	1.4	-0.6	3.4	.	.	.
CN(c1cccc(Cl)c1)S(=O)(=O)c1cccc(C(=O)Nc2nc3ccccc3[nH]2)c1	33.0*	5.4	-50.0	-38.2	2.6	44.1*	67.9*	21.9*
COc1ccc2nc(NC(=O)C3CCN(S(=O)(=O)c4cnc[nH]4)CC3)sc2c1	-1.4	-29.1	-2.7	-1.2	1.0	.	.	.
Cc1ccc2[nH]c3c(NCCN4CCOCC4)ncnc3c2c1	11.1*	1.1	-52.5	-28.3	-0.9	22.3*	4.0	8.3
COc1ccc(S(=O)(=O)Nc2c(C)cccc2C)cc1-n1cnnn1	5.9*	-1.5	-0.1	5.3	-1.6	2.6	-6.0	0.9
COc1ccc(O)c(/C=N/NC(=S)NCCc2ccccc2)c1	-0.4	17.6	i	i	6.7	.	.	.
CC(=O)Nc1cc2nc3ccccc3oc-2cc1=O	.	-0.8	3.5	1.4	.	.	.	.
CCCCNC(=O)N1CCC(c2nc3ccc(Cl)cc3[nH]2)CC1	.	4.0	-2.7	-1.7	.	.	.	.
CCN(CC)c1ccc(-n2c(O)c(C=C3N=c4ccccc4=N3)sc2=S)cc1	0.2	4.3	-0.6	1.8	2.3	.	.	.
Cn1cc(S(=O)(=O)N2CCOCC2)cc1C(=O)NCc1ccc(Cl)cc1	35.7*	0.1	-0.8	2.6	1.6	50.8*	-1.5	28.1*
CC(C)CN1C(=O)[C@]2(CC(=O)N(C)C2c2ccccc2)c2cc(-n3cc(CO)nn3)ccc21 (stereo not given in full)	.	18.3	0.7	7.7	.	.	.	.
Cc1ccc(C(=O)Nc2ccc3c(c2)C(=O)NC3=O)cc1	-0.2	1.4	-94.6	-75.5	-0.6	.	.	.
O=C1[C@@H]2Cc3c([nH]c4ccccc34)C(c3ccccc3)N2C(=O)CN1C1CC1 (stereo not given in full)	0.3	-10.4	-8.6	-2.4	-1.1	.	.	.
Cc1ccc(NC(=O)CCNS(=O)(=O)c2ccc(Br)s2)cc1	17.7*	-19.5	-7.5	2.1	-3.0	39.8*	-0.6	23.8*
Cc1scc(C(=O)N2CCN(S(C)(=O)=O)CC2)c1-c1ccccc1	24.2*	4.5	2.9	2.2	2.7	3.8	2.2	-2.6
O=C(NCc1cccc(C(F)(F)F)c1)c1cccc(S(=O)(=O)NCc2ccccc2)c1	23.1*	-7.8	-0.8	4.9	-1.4	21.8*	6.0	7.8
CCOc1ccccc1OCC(=O)OCc1csc(CC(=O)Nc2ccccc2C)n1	-0.4	-46.4	-6.0	1.1	-1.5	.	.	.
COc1ccc(CCNC(=O)CSc2nnc3c(n2)[nH]c2ccc(F)cc23)cc1OC	0.2	-2.0	5.1	4.6	0.7	.	.	.

Screening data: PubChem BioAssay, The Scripps Research Institute Molecular Screening Center
